Format in all cases: functional
The species entered for assay [1] is Cavia porcellus. The assay is described as follows: Total score of healing period in HSV-1 cutaneous infection in guinea pig 1%HPMPC.
The species entered for assay [2] is Cavia porcellus. In words: Total score of healing period in HSV-1 cutaneous infection in guinea pig at 0.1% HPMPC.
The species entered for assay [3] is Cavia porcellus. In words: Total score of healing period in HSV-1 cutaneous infection in guinea pig at 5% HPMPC.
For assay [4], the species on record is Cavia porcellus. In words: Total score of lesion formation in HSV-1 cutaneous infection in guinea pig at 0.1% HPMPC.
The species entered for assay [5] is Cavia porcellus. In words: Total score of lesion formation in HSV-1 cutaneous infection in guinea pig at 1% HPMPC.
For assay [6], the species on record is Cavia porcellus. The assay is described as follows: Total score of lesion formation in HSV-1 cutaneous infection in guinea pig at 5% HPMPC.
For assay [7], the species on record is Cavia porcellus. The assay is described as follows: Duration of time of lesion formation in HSV-1 cutaneous infection in guinea pig at 1% HPMPC.
For assay [8], the species on record is Cavia porcellus. In words: Duration of time of lesion formation in HSV-1 cutaneous infection in guinea pig at 5% HPMPC.
The species named for assay [9] is Cavia porcellus. The assay is described as follows: Mean of severity score obtained from five different individuals at 1% HPMPC.
The species entered for assay [10] is Cavia porcellus. In words: Mean of severity score obtained from five different individuals at 5% HPMPC.
The species entered for assay [11] is Cavia porcellus. In words: Duration of time of healing period in HSV-1 cutaneous infection in guinea pig at 0.1% HPMPC.
Assay [12] is filed under the species Cavia porcellus. The assay is described as follows: Duration of time of healing period in HSV-1 cutaneous infection in guinea pig at 1% HPMPC.
For assay [13], the species on record is Cavia porcellus. The assay is described as follows: Duration of time of healing period in HSV-1 cutaneous infection in guinea pig at 5% HPMPC.
The species named for assay [14] is Cavia porcellus. The assay is described as follows: Duration of time of lesion formation in HSV-1 cutaneous infection in guinea pig at 0.1% HPMPC.
For assay [15], the system named is Human alphaherpesvirus 1. In words: Antiviral activity of the compound, determined by plaque-reduction assay against Herpes simplex virus (HSV) type 1, BW5 strain in Vero cells. The conditions noted are these: Human alphaherpesvirus 1, Vero; read-out: ID50 (the source's name). In a few lines:
(§1)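 Plaque reduction: confluent monolayers (Vero for HSV, MRC-5 for HCMV) infected with 30-50 PFU in PBS, 1 h adsorption, then compound dilutions in EMEM with 10% fetal bovine serum; 48 h at 37 °C, 5% CO2; fixed, Carbol fuchsin stained, plaques counted. ID50 = concentration reducing plaque number by 50% versus virus control.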
On the technique in general: Plaque reduction counts the foci of infection that form in a cell layer.

Assay [16] relates to Human alphaherpesvirus 1. The assay is described as follows: Antiviral activity of the compound, determined by plaque-reduction assay against thymidine kinase deficient Herpes simplex virus type 1, Z826 strain in Vero cells. The note with it: Human alphaherpesvirus 1, Vero; read-out: ID50 (the source's name). In a few lines:
as §1

The subject of assay [17] is Human alphaherpesvirus 2. The assay is described as follows: Antiviral activity determined by plaque-reduction assay against Herpes simplex virus type 2, G strain in Vero cells. The conditions noted are these: Human alphaherpesvirus 2, Vero; read-out: ID50 (the source's name). In a few lines:
as §1

Another assay has as its system Human betaherpesvirus 5. In words: Antiviral activity determined by plaque-reduction assay against Human cytomegalovirus, AD-169 strain in MRC-5 cells. The conditions noted are these: Human betaherpesvirus 5, MRC5; read-out: ID50 (the source's name). In a few lines: as §1
In assay [18] the test system is Mus musculus. The assay is described as follows: Mean survival time of mice was determined after intraperitoneal administration of compound at 0.1 mg/kg per day in experiment 2. In a few lines: (§2)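 Female Swiss mice (16–18 g) infected ip with (2-6) × 10^2 PFU HSV 1 HL-34, randomized into groups of 10. Ip dosing started 3 h postinfection, twice daily for 5 consecutive days; vehicle 0.2% carboxymethylcellulose with 0.2% Tween 80 in water. Mortality followed 21 days; survival by Fisher's exact test, mean survival time by Gehan-Wilcoxon.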

Assay [19] concerns Mus musculus. The assay is described as follows: Mean survival time of mice was determined after intraperitoneal administration of compound at 1 mg/kg per day in experiment 2. In a few lines: as §2
Assay [20] concerns Mus musculus. In words: Mean survival time of mice was determined after intraperitoneal administration of compound at 10 mg/kg per day in experiment 1. In a few lines: as §2
For assay [21], the system named is Mus musculus. The assay is described as follows: Mean survival time of mice was determined after intraperitoneal administration of compound at 100 mg/kg per day in experiment 1. An outline of the steps:
as §2

The test system of assay [22] is Mus musculus. In words: Mean survival time of mice was determined after intraperitoneal administration of compound at 200 mg/kg per day in experiment 1. In a few lines: as §2
Assay [23] has as its system Mus musculus. The assay is described as follows: Percentage survival of mice after intraperitoneal administration of compound at 0.1 mg/kg per day in experiment 2; survival/ tested =5/10. The note with it: ip. An outline of the steps:
as §2

Assay [24] concerns Mus musculus. In words: Percentage survival of mice after intraperitoneal administration of compound at 100 mg/kg per day in experiment 1; survival/ tested =10/10. The note with it: ip. An outline of the steps: as §2
The test system of assay [25] is Mus musculus. The assay is described as follows: Percentage survival of mice after intraperitoneal administration of compound at 10 mg/kg per day in experiment 1; survival/ tested =10/10. The note with it: ip. In a few lines: as §2
The subject of assay [26] is Mus musculus. The assay is described as follows: Percentage survival of mice after intraperitoneal administration of compound at 10 mg/kg per day in experiment 2; survival/ tested =10/10. The note with it: ip. An outline of the steps:
as §2

Assay [27] has as its system Mus musculus. In words: Percentage survival of mice after intraperitoneal administration of compound at 1 mg/kg per day in experiment 2; survival/ tested =9/10. The note with it: ip. An outline of the steps:
as §2

The test system of assay [28] is Mus musculus. In words: Percentage survival of mice after intraperitoneal administration of compound at 200 mg/kg per day in experiment 1; survival/ tested =10/10. The conditions noted are these: ip. In a few lines:
as §2

The test system of assay [29] is Mus musculus. The assay is described as follows: Mean survival time of mice was determined after intraperitoneal administration of compound at 10 mg/kg per day in experiment 2. In a few lines:
as §2

For assay [30], the species on record is Cavia porcellus. In words: Mean of severity score obtained from five different individuals at 0.1% HPMPC.
The species entered for assay [31] is Cavia porcellus. The assay is described as follows: Total score of healing period in HSV-1 cutaneous infection in guinea pig at 5% ACV.
For assay [32], the species on record is Cavia porcellus. In words: Total score of lesion formation in HSV-1 cutaneous infection in guinea pig at 5% ACV.
For assay [33], the species on record is Cavia porcellus. The assay is described as follows: Duration of time of lesion formation in HSV-1 cutaneous infection in guinea pig at 5%ACV.
The species entered for assay [34] is Cavia porcellus. The assay is described as follows: Mean of severity score obtained from five different individuals at 5% ACV.
Assay [35] is filed under the species Cavia porcellus. The assay is described as follows: Duration of time of healing period in HSV-1 cutaneous infection in guinea pig at 5%ACV.
The subject of assay [36] is Human alphaherpesvirus 1. In words: In vitro antiviral activity of the compound, determined by plaque-reduction assay against Herpes simplex virus (HSV) type 1, BW5 strain in Vero cells. The conditions noted are these: Human alphaherpesvirus 1, Vero; read-out: ID50 (the source's name). An outline of the steps: as §1
The test system of assay [37] is Human alphaherpesvirus 1. In words: In vitro antiviral activity of the compound, determined by plaque-reduction assay against thymidine kinase deficient Herpes simplex virus type 1, Z826 strain in Vero cells. The conditions noted are these: Human alphaherpesvirus 1, Vero; read-out: ID50 (the source's name). In a few lines: as §1
Assay [38] deals with Human alphaherpesvirus 2. In words: In vitro antiviral activity determined by plaque-reduction assay against Herpes simplex virus type 2, G strain in Vero cells. The conditions noted are these: Human alphaherpesvirus 2, Vero; read-out: ID50 (the source's name). In a few lines: as §1
Assay [39] has as its system Mus musculus. In words: Percentage survival of mice after intraperitoneal administration of compound at 100 mg/kg per day in experiment 1; survival/ tested =7/10. The conditions noted are these: ip. In a few lines: as §2
For assay [40], the system named is Mus musculus. In words: Percentage survival of mice after intraperitoneal administration of compound at 200 mg/kg per day in experiment 1; survival/ tested =3/4. The conditions noted are these: ip.
Assay [41] concerns Mus musculus. The assay is described as follows: Percentage survival of mice after intraperitoneal administration of compound at 200 mg/kg per day in experiment 2; survival/ tested =7/9. The conditions noted are these: ip. An outline of the steps:
as §2

In assay [42] the test system is Mus musculus. The assay is described as follows: Percentage survival of mice after intraperitoneal administration of compound at 50 mg/kg per day in experiment 1; survival/ tested =5/10. The conditions noted are these: ip. An outline of the steps: as §2

SMILES strings stand for the structures. ≈ marks a conversion by molar mass, not a printed value. Bounds are passed on as bounds.

Consider `Nc1ccn(C[C@@H](CO)OCP(=O)(O)O)c(=O)n1.O.O` [CIDOFOVIR], for which the Total score in the assay filed under Cavia porcellus [1] turned out to be 75; in the assay filed under Cavia porcellus [2], 72.8; in the assay listed under Cavia porcellus [3], 85.4; in the assay listed under Cavia porcellus [4], 8.2; in the assay filed under Cavia porcellus [5] it was 7; in the assay listed under Cavia porcellus [6], 3. For the same molecule, the Duration time was found to be 3.8 in the assay filed under Cavia porcellus [7]; 2.2 in the assay filed under Cavia porcellus [8]; 4.4 in the assay filed under Cavia porcellus [11]; 3.8 in the assay filed under Cavia porcellus [12]; 4.2 in the assay filed under Cavia porcellus [13]; 3.8 in the assay filed under Cavia porcellus [14]. Moreover, the Severity mean in the assay filed under Cavia porcellus [9] is 1; in the assay filed under Cavia porcellus [10], 0.8; in the assay filed under Cavia porcellus [30], 1.4. The IC50 in the assay with Human alphaherpesvirus 1 [15] was 5.4 µg/mL; in the assay on Human alphaherpesvirus 1 [16] it was 0.7 µg/mL; in the assay on Human alphaherpesvirus 2 [17], 2.3 µg/mL; in the assay on Human betaherpesvirus 5 it was 0.22 µg/mL. For the same molecule, the Mean survival time with Mus musculus [18] turned out to be 14.9 days; in the assay with Mus musculus [19], 19.7 days; in the assay with Mus musculus [20] it was 21 days; in the assay on Mus musculus [21] it was 21 days; in the assay on Mus musculus [22] it was 21 days; in the assay with Mus musculus [29], 21 days. Besides, in the assay with Mus musculus [23], the survival at 0.1 mg/kg/day worked out at 50%. Also, the survival at 100 mg/kg/day in the assay on Mus musculus [24] worked out at 100%. In addition, the survival at 10 mg/kg/day in the assay on Mus musculus [25] and in the assay on Mus musculus [26] was 100% throughout. The survival at 1 mg/kg/day with Mus musculus [27] came out at 90%. In the assay with Mus musculus [28], this molecule had a survival at 200 mg/kg/day of 100%.

As to `Nc1ccn(CCOCP(=O)(O)O)c(=O)n1`, the results for the IC50 in the assay with Human alphaherpesvirus 1 [15], with Human alphaherpesvirus 2 [17] and in the assay on Human betaherpesvirus 5 were greater than 100 µg/mL, greater than 100 µg/mL and greater than 2.7 µg/mL, respectively.

As to `Nc1nc2c(ncn2COCCO)c(=O)[nH]1` [ACYCLOVIR], the Total score is 60.4 in the assay filed under Cavia porcellus [31] and 14 in the assay filed under Cavia porcellus [32]. For the same molecule, the Duration time stood at 5.4 in the assay filed under Cavia porcellus [33] and 4.2 in the assay listed under Cavia porcellus [35]. The molecule further showed a Severity mean in the assay filed under Cavia porcellus [34] of 2.4. Moreover, the figures for the IC50 with Human alphaherpesvirus 1 [36], with Human alphaherpesvirus 1 [37] and in the assay with Human alphaherpesvirus 2 [38] were 0.5 µg/mL (≈ 2.22 µM), 4.3 µg/mL (≈ 19.1 µM) and 0.3 µg/mL (≈ 1.33 µM), respectively. For the same molecule, the survival at 100 mg/kg/day in the assay on Mus musculus [39] is 70%. Moreover, the survival at 200 mg/kg/day turned out to be 75% in the assay with Mus musculus [40] and 78% with Mus musculus [41]. For the same molecule, in the assay with Mus musculus [42], the survival at 50 mg/kg/day turned out to be 50%.

In the case of `Nc1nc2c(ncn2COC(CO)CO)c(=O)[nH]1` [GANCICLOVIR], the IC50 in the assay on Human alphaherpesvirus 1 [15] was 0.23 µg/mL (≈ 0.901 µM); in the assay on Human alphaherpesvirus 1 [16], greater than 10 µg/mL; in the assay with Human alphaherpesvirus 2 [17], 0.94 µg/mL (≈ 3.68 µM); in the assay with Human betaherpesvirus 5, 1.8 µg/mL (≈ 7.05 µM).

Consider `Nc1ncnc2c1ncn2C[C@@H](CO)OCP(=O)(O)O`, for which the IC50 in the assay with Human alphaherpesvirus 1 [15] turned out to be 9.3 µg/mL (≈ 30.7 µM); with Human alphaherpesvirus 1 [16], 3.2 µg/mL (≈ 10.6 µM); in the assay with Human alphaherpesvirus 2 [17], 25.2 µg/mL (≈ 83.1 µM); with Human betaherpesvirus 5, 0.27 µg/mL (≈ 0.89 µM).

The values are drawn from ChEMBL document CHEMBL1124514, “Synthesis and antiviral activity of the nucleotide analogue (S)-1-[3-hydroxy-2-(phosphonylmethoxy)propyl]cytosine” (1989).
